Laboratory results: ChEMBL document CHEMBL4049423, “Discovery of Novel 1,4-Diacylpiperazines as Selective and Cell-Active eIF4A3 Inhibitors” (J Med Chem, 2017)
Activity calls are given as the source filed them. No cut-off for these calls is given here.

Legend:
[1] = biological target: T1, Eukaryotic initiation factor 4A-III (Homo sapiens, UniProt P38919); test: Inhibition of MLN51-induced full-length human recombinant His6-tagged eIF4A3 RNA dependent ATPase activity expressed in Escherichia coli BL21(DE3) using single stranded poly(U) RNA as substrate after 30 mins by ADP-Glo luminescence assay
T1 sequence (P38919 whole entry): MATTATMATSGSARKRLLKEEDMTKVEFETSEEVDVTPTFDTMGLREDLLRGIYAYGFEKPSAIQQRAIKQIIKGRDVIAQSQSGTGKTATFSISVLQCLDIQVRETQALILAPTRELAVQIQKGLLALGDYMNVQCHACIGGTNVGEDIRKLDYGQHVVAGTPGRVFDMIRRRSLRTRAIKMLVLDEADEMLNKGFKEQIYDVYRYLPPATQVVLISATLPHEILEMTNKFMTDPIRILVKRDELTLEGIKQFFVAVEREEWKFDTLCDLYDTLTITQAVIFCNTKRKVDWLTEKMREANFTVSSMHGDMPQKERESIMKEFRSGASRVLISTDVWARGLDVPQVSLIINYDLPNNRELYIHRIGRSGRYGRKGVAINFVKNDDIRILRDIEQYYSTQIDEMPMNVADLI
Procedure, shortened: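 ADP-Glo luminescence read-out with 150 nM eIF4A3 plus an equimolar amount of MLN51. Substrates were 35 μM ATP and 1.5 μg/mL poly(U), both at Km. Buffer: 20 mM Tris-HCl pH 7.5, 2.5 mM MgCl2, 100 mM KCl, 1 mM DTT, 0.01% Tween20. Enzyme was added last to start the reaction, then incubated 30 min at room temperature. No-enzyme wells were taken as 100% inhibition and the complete reaction as 0%.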

[2] = biological target: T1, Eukaryotic initiation factor 4A-III; test: Inhibition of eIF4A3 (unknown origin) expressed in HEK293T cells assessed as NMD suppression at 3 uM after 6 hrs by luciferase reporter gene assay relative to control; type: cell-based
Procedure, shortened: (§1)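 HEK293T cells were co-transfected (Lipofectamine LTX) with the pGL4.12 SV40-Luc2CP-BGG NMD reporter and a pRL-TK renilla control. After 24 h of transfection, cells were treated with compound for 6 h. Firefly/renilla luciferase ratio was measured by dual-luciferase assay and normalized to DMSO-treated cells, n = 2.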

[3] = biological target: T1, Eukaryotic initiation factor 4A-III; test: Inhibition of eIF4A3 (unknown origin) expressed in HEK293T cells assessed as NMD suppression at 10 uM after 6 hrs by luciferase reporter gene assay relative to control; type: cell-based; procedure, shortened: as §1
[4] = biological target: T1, Eukaryotic initiation factor 4A-III; test: Binding affinity to full-length human recombinant His6-tagged eIF4A3 expressed in Escherichia coli BL21(DE3) by surface plasmon resonance assay
Procedure, shortened: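 eIF4A3 immobilized on CM7 chip by amine coupling (5000–10 000 RU) in HBS-P+ with 1 mM DTT. Binding run at 25 °C in 20 mM Tris-HCl pH 8.0, 150 mM NaCl, 0.2 mM TCEP, 0.02% P20, 1−2% DMSO. Compound injected at 6−12 concentrations for 60−120 s at 50 μL/min, dissociation followed 120−1200 s. Sensorgrams double-referenced, globally fitted to 1:1 model.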

[5] = biological target: T1, Eukaryotic initiation factor 4A-III; test: Binding affinity to full-length human recombinant His6-tagged eIF4A3 expressed in Escherichia coli BL21(DE3) assessed as dissociation half life by surface plasmon resonance assay
Procedure, shortened: (§2)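 eIF4A3 amine-coupled to a CM7 sensor chip (5000–10 000 RU) in HBS-P+ with 1 mM DTT. Binding was run at 25 °C in 20 mM Tris-HCl pH 8.0, 150 mM NaCl, 0.2 mM TCEP, 0.02% P20 and 1–2% DMSO. Compound series of 6–12 concentrations were injected for 60–120 s at 50 μL/min, with dissociation followed for 120–1200 s. Sensorgrams were double-referenced and globally fitted to a 1:1 model.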

[6] = biological target: T1, Eukaryotic initiation factor 4A-III; test: Binding affinity to full-length human recombinant His6-tagged eIF4A3 expressed in Escherichia coli BL21(DE3) assessed as dissociation rate constant by surface plasmon resonance assay; procedure, shortened: as §2
[7] = biological target: T1, Eukaryotic initiation factor 4A-III; test: Binding affinity to full-length human recombinant His6-tagged eIF4A3 expressed in Escherichia coli BL21(DE3) assessed as association rate constant by surface plasmon resonance assay; procedure, shortened: as §2

Work on `O=C(c1coc(-c2ccccc2)n1)N1CCN(C(=O)c2ccc(Cl)cc2)C(c2ccc(Cl)cc2)C1` (configuration not stated) yielded an IC50 [1] of 69000 nM.
`O=C(c1ccc(Cl)cc1)N1CCN(Cc2cnc(-c3ccccc3)o2)CC1c1ccc(Cl)cc1` (configuration not stated) was tested, and the IC50 [1] was > 100000 nM.
In the case of `N#Cc1ccc(-c2ncc(C(=O)N3CCN(C(=O)c4ccc(Cl)cc4)C(c4ccc(Cl)cc4)C3)o2)cc1` (configuration not stated), the IC50 [1] is reported as 8400 nM.
With `O=C(c1cnn2cccc(Br)c12)N1CCN(C(=O)c2ccc(Cl)cc2)C(c2ccc(Cl)cc2)C1` (configuration not stated) the IC50 [1] was 8900 nM.
Work on `N#Cc1ccccc1-c1ncc(C(=O)N2CCN(C(=O)c3ccc(Cl)cc3)C(c3ccc(Cl)cc3)C2)o1` (configuration not stated) yielded an IC50 [1] of 2100 nM.
In the case of `N#Cc1ccnc(-c2ncc(C(=O)N3CCN(C(=O)c4ccc(Br)cc4)C(c4ccc(Cl)cc4)C3)o2)c1` (configuration not stated), the IC50 [1] is reported as 390 nM, the “NMD suppression activity (qualitative)” value [2] is reported as “Active” and the fold change (FC) [3] is reported as 1.8.
`O=C(c1cnc(-c2ccccc2)o1)N1CCN(Cc2ccc(Cl)cc2)C(c2ccc(Cl)cc2)C1` (configuration not stated) was tested, and the IC50 [1] was > 100000 nM.
With `C[C@H]1C[C@@]2(O[C@H]3C[C@H]4[C@@H]5CC[C@H]6C[C@H](O)CC[C@]6(C)[C@H]5[C@@H](O)C[C@]4(C)[C@H]3[C@@]2(C)O)OC1(C)C` the Activity [4] was “Dose-dependent effect”.
`O=C(c1n[nH]c2ccccc12)N1CCN(C(=O)c2ccc(Cl)cc2)C(c2ccc(Cl)cc2)C1` (configuration not stated) showed an IC50 [1] of 62000 nM.
In the case of `Cc1c(C(=O)N2CCN(C(=O)c3ccc(Cl)cc3)C(c3ccc(Cl)cc3)C2)cnn1-c1ccccc1` (configuration not stated), the IC50 [1] is reported as 1600 nM.
In the case of `O=C(c1cnn2c(Br)cccc12)N1CCN(C(=O)c2ccc(Cl)cc2)C(c2ccc(Cl)cc2)C1` (configuration not stated), the IC50 [1] is reported as 1900 nM.
With `O=C1C(c2ccc(Cl)cc2)N(C(=O)c2ccc(Cl)cc2)CCN1Cc1cnc(-c2ccccc2)o1` (configuration not stated) the IC50 [1] was > 100000 nM.
With `O=C(c1ccn(-c2ccccc2)n1)N1CCN(C(=O)c2ccc(Cl)cc2)C(c2ccc(Cl)cc2)C1` (configuration not stated) the IC50 [1] was > 100000 nM.
In the case of `O=C(c1cnc(-c2ccccc2)o1)N1CCCN(C(=O)c2ccc(Cl)cc2)C(c2ccc(Cl)cc2)C1` (configuration not stated), the IC50 [1] is reported as > 100000 nM.
With `COc1ccc2c(C(=O)N3CCN(C(=O)c4ccc(Br)cc4)C(c4ccc(Cl)cc4)C3)cnn2c1` (configuration not stated) the IC50 [1] was 920 nM, the “NMD suppression activity (qualitative)” value [2] was “Active” and the fold change (FC) [3] was 1.7.
`O=C(c1cnc(-c2ccccc2)o1)N1CCN(C(=O)c2cccc(Cl)c2)C(c2ccc(Cl)cc2)C1` (configuration not stated) was tested, and the IC50 [1] was > 100000 nM.
Work on `O=C(c1cnn2cc(Br)ccc12)N1CCN(C(=O)c2ccc(Br)cc2)[C@@H](c2ccc(Cl)cc2)C1` yielded a T1/2 [5] of 7.3 min, an IC50 [1] of 200 nM and a K [6] of 1.6 ×10⁻³ /s. It also gave a Kd [4] of 57 nM and a K [7] of 2.8 ×10⁴ /M/s.
For `O=C(c1ncc(-c2ccccc2)o1)N1CCN(C(=O)c2ccc(Cl)cc2)C(c2ccc(Cl)cc2)C1` (configuration not stated), the IC50 [1] was > 100000 nM.
With `O=C(c1cnc(-c2ccccc2)o1)N1CCN(C(=O)c2ccc(Cl)cc2)C(c2cccc(Cl)c2)C1` (configuration not stated) the IC50 [1] was > 100000 nM.
With `O=C(c1cnn2ccc(Br)cc12)N1CCN(C(=O)c2ccc(Cl)cc2)C(c2ccc(Cl)cc2)C1` (configuration not stated) the IC50 [1] was 830 nM.
Work on `O=C(c1cnc(-c2ccccc2)o1)N1CCN(C(=O)c2ccccc2)C(c2ccc(Cl)cc2)C1` (configuration not stated) yielded an IC50 [1] of 11000 nM.
`N#Cc1ccc2c(C(=O)N3CCN(C(=O)c4ccc(Br)cc4)C(c4ccc(Cl)cc4)C3)cnn2c1` (configuration not stated) showed an IC50 [1] of 9000 nM.
With `O=C(c1cnc(-c2ccccc2)o1)N1CCN(C(=O)c2ccc(Cl)cc2)C(c2ccc(Cl)cc2)C1` (configuration not stated) the IC50 [1] was 2200 nM.
For `O=C(c1cnc(-c2ccccc2)o1)N1CCN(C(=O)c2ccc(Cl)cc2)C(c2ccccc2Cl)C1` (configuration not stated), the IC50 [1] was > 100000 nM.
`Cc1c(C(=O)N2CCN(C(=O)c3ccc(Br)cc3)C(c3ccc(Cl)cc3)C2)cnn1-c1cccc(C#N)c1` (configuration not stated) was tested, and the IC50 [1] was 580 nM, the “NMD suppression activity (qualitative)” value [2] was “Active” and the fold change (FC) [3] was 2.3.
With `O=C(c1cnn2cc(Br)ccc12)N1CCN(C(=O)c2ccc(Br)cc2)C(c2ccc(Cl)cc2)C1` (configuration not stated) the IC50 [1] was 420 nM, the “NMD suppression activity (qualitative)” value [2] was “Active” and the fold change (FC) [3] was 1.9.
In the case of `O=C(c1cnn2cc(Br)ccc12)N1CCN(C(=O)c2ccc(Br)cc2)[C@H](c2ccc(Cl)cc2)C1`, the T1/2 [5] is reported as 0.477 min, the IC50 [1] is reported as 60000 nM and the K [6] is reported as 2.4 ×10⁻² /s. The Kd [4] was 16000 nM and the K [7] was 1.5 ×10³ /M/s.
With `N#Cc1cccc(-c2ncc(C(=O)N3CCN(C(=O)c4ccc(Cl)cc4)C(c4ccc(Cl)cc4)C3)o2)c1` (configuration not stated) the IC50 [1] was 600 nM.
`O=C(c1cnc(-c2ccccc2)o1)N1CCN(C(=O)c2ccc(Br)cc2)C(c2ccc(Cl)cc2)C1` (configuration not stated) was tested, and the IC50 [1] was 660 nM.
`Cc1c(C(=O)N2CCN(C(=O)c3ccc(Br)cc3)[C@H](c3ccc(Cl)cc3)C2)cnn1-c1cccc(C#N)c1` was tested, and the IC50 [1] was > 100000 nM, the fold change (FC) [2] was 1.1 and the fold change (FC) [3] was 1.34.
`O=C(c1cnc(-c2ccccc2)o1)N1CCN(C(=O)c2ccc(Cl)cc2)C(C2CCCCC2)C1` (configuration not stated) was tested, and the IC50 [1] was > 100000 nM.
`O=C(c1cnn2cc(Br)ccc12)N1CCN(C(=O)c2ccc(Cl)cc2)C(c2ccc(Cl)cc2)C1` (configuration not stated) gave an IC50 [1] of 720 nM.
`O=C(c1cnn2ccccc12)N1CCN(C(=O)c2ccc(Cl)cc2)C(c2ccc(Cl)cc2)C1` (configuration not stated) was tested, and the IC50 [1] was 1100 nM.
With `O=C(c1cnn(-c2ccccc2)c1)N1CCN(C(=O)c2ccc(Cl)cc2)C(c2ccc(Cl)cc2)C1` (configuration not stated) the IC50 [1] was 2400 nM.
Compound `O=C(c1c[nH]c2ccccc12)N1CCN(C(=O)c2ccc(Cl)cc2)C(c2ccc(Cl)cc2)C1` (configuration not stated) has an IC50 [1] of 2300 nM.
For `O=C(c1cnc(-c2ccccc2)o1)N1CCN(C(=O)c2ccccc2Cl)C(c2ccc(Cl)cc2)C1` (configuration not stated), the IC50 [1] was > 100000 nM.
In the case of `N#Cc1cccc(-c2ncc(C(=O)N3CCN(C(=O)c4ccc(Br)cc4)C(c4ccc(Cl)cc4)C3)o2)c1` (configuration not stated), the IC50 [1] is reported as 360 nM, the “NMD suppression activity (qualitative)” value [2] is reported as “Active” and the fold change (FC) [3] is reported as 1.8.
